Laboratory results: ChEMBL document CHEMBL1154686, “Pyrazoline bearing benzimidazoles: search for anticancer agent” (2010)

Tests used:
Assay type in all cases: functional
[1] = tested on: SK-OV-3; assay: Growth inhibition of human SKOV3 cells after 48 hrs by SRB assay; conditions: SK-OV-3, 48 h
Procedure, shortened: (§1)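 NCI-60 panel protocol with adherent lines. Cells were seeded at 5,000–40,000 cells/well, depending on doubling time, and pre-incubated 24 h at 37 °C, 5% CO₂. Time-zero plates were TCA-fixed at drug addition. Drugs were dissolved in DMSO and exposed for 48 h. Cells were fixed with cold TCA (final 10%) for 60 min at 4 °C, stained with 0.4% SRB in 1% acetic acid for 10 min, solubilized with 10 mM trizma base, and read at A515.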

[2] = Growth inhibition of human Hs 578T cells after 48 hrs by SRB assay; procedure, shortened: as §1
[3] = tested on: KM12; assay: Growth inhibition of human KM12 cells after 48 hrs by SRB assay; conditions: KM12, 48 h; procedure, shortened: as §1
[4] = tested on: MDA-MB-435; assay: Growth inhibition of human MDA-MB-435 cells after 48 hrs by SRB assay; conditions: MDA-MB-435, 48 h; procedure, shortened: as §1
[5] = tested on: OVCAR-8; assay: Growth inhibition of human OVCAR8 cells after 48 hrs by SRB assay; conditions: OVCAR-8, 48 h; procedure, shortened: as §1
[6] = tested on: SK-MEL-28; assay: Growth inhibition of human SK-MEL-28 cells after 48 hrs by SRB assay; conditions: SK-MEL-28, 48 h; procedure, shortened: as §1
[7] = tested on: EKVX; assay: Growth inhibition of human EKVX cells after 48 hrs by SRB assay; procedure, shortened: as §1
[8] = tested on: OVCAR-3; assay: Growth inhibition of human OVCAR-3 cells after 48 hrs by SRB assay; conditions: OVCAR-3, 48 h; procedure, shortened: as §1
[9] = tested on: 786-0; assay: Growth inhibition of human 786-0 cells after 48 hrs by SRB assay; conditions: 786-0, 48 h; procedure, shortened: as §1
[10] = tested on: A549; assay: Growth inhibition of human A549 cells after 48 hrs by SRB assay; conditions: A549, 48 h; procedure, shortened: as §1
[11] = tested on: UO-31; assay: Growth inhibition of human UO31 cells after 48 hrs by SRB assay; conditions: UO-31, 48 h
Procedure, shortened: (§2)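 NCI 60-cell panel, five-dose format: cells plated at 5,000–40,000/well by doubling time, preincubated 24 h at 37 °C, 5% CO2; time-zero plates TCA-fixed. Compound dissolved in DMSO, five concentrations (0.01, 0.1, 1, 10, 100 µM) plus control, 48 h. Cells fixed with cold TCA, stained with 0.4% SRB in 1% acetic acid, bound dye solubilized in 10 mM trizma base, absorbance at 515 nm. GI50 taken from [(Ti–Tz)/(C–Tz)]×100 = 50.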

[12] = tested on: OVCAR-5; assay: Growth inhibition of human OVCAR5 cells after 48 hrs by SRB assay; conditions: OVCAR-5, 48 h; procedure, shortened: as §1
[13] = tested on: SR; assay: Growth inhibition of human SR cells after 48 hrs by SRB assay; procedure, shortened: as §2
[14] = tested on: SF-539; assay: Growth inhibition of human SF539 cells after 48 hrs by SRB assay; conditions: SF-539, 48 h; procedure, shortened: as §1
[15] = tested on: LOX IMVI; assay: Growth inhibition of human LOXIMVI cells after 48 hrs by SRB assay; procedure, shortened: as §1
[16] = tested on: NCI-H23; assay: Growth inhibition of human NCI-H23 cells after 48 hrs by SRB assay; conditions: NCI-H23, 48 h; procedure, shortened: as §1
[17] = tested on: IGROV-1; assay: Growth inhibition of human IGROV1 cells after 48 hrs by SRB assay; conditions: IGROV-1, 48 h; procedure, shortened: as §1
[18] = tested on: MOLT-4; assay: Growth inhibition of human MOLT4 cells after 48 hrs by SRB assay; conditions: MOLT-4, 48 h
Procedure, shortened: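 Suspension leukemia lines were run in the NCI-60 SRB format. Cells were plated at 5,000–40,000 cells/well and pre-incubated 24 h at 37 °C, 5% CO₂, with time-zero plates fixed at drug addition. Drug exposure in DMSO-derived dilutions lasted 48 h. Settled cells were fixed with 80% TCA (final 16%), stained with 0.4% SRB, solubilized in 10 mM trizma base, and read at 515 nm. Percent growth was taken relative to the time-zero and control readings.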

[19] = tested on: U-251; assay: Growth inhibition of human U251 cells after 48 hrs by SRB assay; conditions: U-251, 48 h; procedure, shortened: as §2
[20] = tested on: TK-10; assay: Growth inhibition of human TK10 cells after 48 hrs by SRB assay; conditions: TK-10, 48 h; procedure, shortened: as §2
[21] = tested on: SW-620; assay: Growth inhibition of human SW620 cells after 48 hrs by SRB assay; conditions: SW-620, 48 h; procedure, shortened: as §2
[22] = tested on: HOP-92; assay: Growth inhibition of human HOP92 cells after 48 hrs by SRB assay; conditions: HOP-92, 48 h; procedure, shortened: as §1
[23] = tested on: Malme-3M; assay: Growth inhibition of human MALME-3M cells after 48 hrs by SRB assay; procedure, shortened: as §1
[24] = tested on: SF-295; assay: Growth inhibition of human SF295 cells after 48 hrs by SRB assay; conditions: SF-295, 48 h; procedure, shortened: as §1
[25] = tested on: HL-60(TB); assay: Growth inhibition of human HL-60(TB) cells after 48 hrs by SRB assay; conditions: HL-60, 48 h
Procedure, shortened: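 NCI-60 protocol: cells seeded at 5,000–40,000/well by doubling time and preincubated 24 h at 37 °C, 5% CO2. Drug, dissolved in DMSO, was added at one dose (10^-5 M) or five 10-fold dilutions, then incubated 48 h. Suspension cells were fixed with 80% TCA (final 16%) and stained with 0.4% SRB, read at 515 nm. GI50 was derived from percentage growth versus time-zero and control.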

[26] = read-out: LC50 (the source's name)

## COc1ccc(C2CC(c3nc4ccccc4[nH]3)=NN2c2ccccc2)cc1OC (stereo not given)
[1]
  GI50: 33.1 µM
  TGI: > 100 µM
[1]; [26]
  CC50: > 100 µM
[2]
  GI50: 6.18 µM
  TGI: 41.2 µM
[2]; [26]
  CC50: > 100 µM
[3]
  GI50: 5.14 µM
  TGI: 19.5 µM
[3]; [26]
  CC50: 52.2 µM
[4]
  GI50: 4.15 µM
  TGI: > 100 µM
[4]; [26]
  CC50: > 100 µM
[5]
  GI50: 19.9 µM
  TGI: > 100 µM
[5]; [26]
  CC50: > 100 µM
[6]
  GI50: 13.1 µM
  TGI: 39 µM
[6]; [26]
  CC50: > 100 µM
[7]
  GI50: 9.83 µM
  TGI: > 100 µM
[7]; [26]
  CC50: > 100 µM
[8]
  GI50: 4.17 µM
  TGI: 18.9 µM
[8]; [26]
  CC50: 62.2 µM
[9]
  GI50: 24.2 µM
  TGI: > 100 µM
[9]; [26]
  CC50: > 100 µM
[10]
  GI50: 17.1 µM
  TGI: > 100 µM
[10]; [26]
  CC50: > 100 µM
[11]
  GI50: 2.2 µM
  TGI: 39.8 µM
[11]; [26]
  CC50: > 100 µM
[12]
  GI50: 26.7 µM
  TGI: > 100 µM
[12]; [26]
  CC50: > 100 µM
[13]
  GI50: > 100 µM
  TGI: > 100 µM
[13]; [26]
  CC50: > 100 µM
[14]
  GI50: 15 µM
  TGI: 38.6 µM
[14]; [26]
  CC50: 99.5 µM
[15]
  GI50: 5.1 µM
  TGI: 21.7 µM
[15]; [26]
  CC50: 62.9 µM
[16]
  GI50: 16 µM
  TGI: > 100 µM
[16]; [26]
  CC50: > 100 µM
[17]
  GI50: 0.92 µM
  TGI: 19.1 µM
[17]; [26]
  CC50: > 100 µM
[18]
  GI50: 17.9 µM
  TGI: > 100 µM
[18]; [26]
  CC50: > 100 µM
[19]
  GI50: 7.67 µM
  TGI: 80.2 µM
[19]; [26]
  CC50: > 100 µM
[20]
  GI50: 15.7 µM
  TGI: 65.9 µM
[20]; [26]
  CC50: > 100 µM
[21]
  GI50: 6.45 µM
  TGI: 23.3 µM
[21]; [26]
  CC50: 65.7 µM
[22]
  GI50: 3.89 µM
  TGI: > 100 µM
[22]; [26]
  CC50: > 100 µM
[23]
  GI50: 7.47 µM
  TGI: 92.7 µM
[23]; [26]
  CC50: > 100 µM
[24]
  GI50: 5.98 µM
  TGI: 51.4 µM
[24]; [26]
  CC50: > 100 µM
[25]
  GI50: > 100 µM
  TGI: > 100 µM
[25]; [26]
  CC50: > 100 µM
